Source: article PMC5935509 (Bioactive Materials, 2017)

Test system: HeLa cells
Test: Cytotoxicity measurement, CCK-8 cell viability assay
Assay type: cell-based
Conditions: 24 h of incubation, mean, n = 4
Method in brief: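 HeLa cells seeded at 10⁴ cells/well. For the combination arm, anticancer drug was added first (final 1, 10 or 100 µM), then self-assembling peptide at final 16 or 26 µM, charge-matched between peptides. Peptide-alone wells received the same peptide levels. After 24 h, drug and peptide were removed and viability read by CCK-8 absorbance at 450 nm. Four replicates, mean ± SD.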

COc1cccc2c1C(=O)c1c(O)c3c(c(O)c1C2=O)C[C@@](O)(C(=O)CO)C[C@@H]3O[C@H]1C[C@H](N)[C@H](O)[C@H](C)O1 [DOX, Doxorubicin]
cell viability (1 μM DOX, K10 16 μM or K6 26 μM): 70% | cell viability (100 μM DOX): 18%
